From paper PMC2292216 (The Journal of Experimental Medicine, 2008)

Experiments:
BLT2 [1] = target: T1, BLT2 (Homo sapiens, UniProt Q9NPC1); experiment: Boyden chamber chemotaxis assay of CHO-BLT2 cells; assay type: cell-based; details: for concentration required for maximal chemotaxis: Boyden chamber
T1 sequence (Q9NPC1 1-358): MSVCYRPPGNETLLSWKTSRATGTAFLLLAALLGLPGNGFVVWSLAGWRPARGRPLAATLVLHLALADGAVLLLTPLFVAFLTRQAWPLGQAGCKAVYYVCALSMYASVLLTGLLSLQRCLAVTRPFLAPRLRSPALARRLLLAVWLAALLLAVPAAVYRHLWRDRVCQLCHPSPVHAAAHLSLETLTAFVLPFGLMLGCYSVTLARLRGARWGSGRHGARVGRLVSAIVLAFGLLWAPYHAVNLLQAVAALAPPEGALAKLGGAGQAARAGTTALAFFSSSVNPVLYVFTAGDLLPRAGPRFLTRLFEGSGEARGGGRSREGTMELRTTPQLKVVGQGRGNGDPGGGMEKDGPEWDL

mouse BMMCs = experiment: Chemotaxis; assay type: cell-based
Outline: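 BMMCs from WT, BLT1-KO and BLT2-KO mice (knockouts backcrossed to BALB/c for 10 generations) grown in RPMI 1640 with 10% fetal calf serum, 0.1 mM nonessential amino acids and 50% WEHI-3 cell-conditioned medium; maturation checked by flow cytometry. Migration toward test compound measured; stem cell factor (via c-kit) as positive control.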

BLT2 [2] = target: T1, BLT2; details: cited from earlier work
BLT2 [3] = target: T1, BLT2; experiment: cAMP assay; assay type: cell-based
BLT2 [4] = target: T1, BLT2; experiment: IP accumulation assay in COS-7 cells coexpressing BLT2 and G14; assay type: cell-based
human BLT1 [5] = target: T2, human BLT1 (Homo sapiens, UniProt Q15722); experiment: cAMP assay; assay type: cell-based; details: CHO-BLT1 cells, 50 μM forskolin
mouse BLT2 = target: T3, mouse BLT2 (Mus musculus, UniProt Q9JJL9); experiment: IP accumulation assay in cells cotransfected with mouse BLT2 and G14; assay type: cell-based
T3 sequence (Q9JJL9 1-360): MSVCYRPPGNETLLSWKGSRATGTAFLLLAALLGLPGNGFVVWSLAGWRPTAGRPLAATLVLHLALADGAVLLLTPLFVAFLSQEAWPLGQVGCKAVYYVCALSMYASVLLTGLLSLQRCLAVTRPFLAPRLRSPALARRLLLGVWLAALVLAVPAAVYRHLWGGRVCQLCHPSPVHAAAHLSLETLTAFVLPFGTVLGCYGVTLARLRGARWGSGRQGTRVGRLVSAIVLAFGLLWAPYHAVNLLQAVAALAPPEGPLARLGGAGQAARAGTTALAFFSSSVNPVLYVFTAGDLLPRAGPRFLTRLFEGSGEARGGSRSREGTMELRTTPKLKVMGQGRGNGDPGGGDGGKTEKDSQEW

BLT2 [6] = target: T1, BLT2; experiment: [3H]LTB4 displacement assay, membrane preparations of CHO-BLT2 cells; assay type: binding
human BLT1 [7] = target: T2, human BLT1; experiment: Boyden chamber chemotaxis assay of CHO-BLT1 cells; assay type: cell-based
BLT2 [8] = target: T1, BLT2; experiment: Cytosensor microphysiometer assay in CHO-BLT2 cells; assay type: cell-based
Outline: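 CHO cells stably expressing BLT2, with BLT1 and mock transfectants alongside. Proton flux recorded by cytosensor microphysiometer on exposure to lipid extracts from rat, mouse or platelet sources, or to 1-min RP-HPLC fractions (MeOH/H2O/AcOH 70:30:0.01). ATP served as control for endogenous purinergic receptors.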

human BLT1 [9] = target: T2, human BLT1; experiment: Intracellular calcium mobilization in CHO-BLT1 cells; assay type: cell-based; details: concentrations as high as 3.3 μM
platelets = experiment: Platelet aggregation; assay type: cell-based; details: unpublished data

T2 sequence (Q15722 whole entry): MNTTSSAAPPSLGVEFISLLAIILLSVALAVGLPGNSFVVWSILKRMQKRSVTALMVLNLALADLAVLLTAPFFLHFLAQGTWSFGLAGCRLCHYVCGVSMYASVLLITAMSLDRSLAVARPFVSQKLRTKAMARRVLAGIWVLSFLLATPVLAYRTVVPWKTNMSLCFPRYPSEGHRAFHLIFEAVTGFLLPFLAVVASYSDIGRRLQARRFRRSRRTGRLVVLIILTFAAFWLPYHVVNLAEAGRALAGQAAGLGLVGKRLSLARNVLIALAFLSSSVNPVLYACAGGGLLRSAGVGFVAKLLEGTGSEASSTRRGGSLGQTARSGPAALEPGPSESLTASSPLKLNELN

Compound	concentration required for maximal chemotaxis (BLT2 [1])	migration of BMMCs (mouse BMMCs; BMMCs from BLT2-KO mice)	migration of BMMCs (mouse BMMCs; BMMCs from WT mice)	migration of BMMCs (mouse BMMCs; BMMCs from BLT1-KO mice)	agonist activity at BLT2 (BLT2 [2])	also measured
CCCCC/C=C\C[C@@H](O)/C=C/C=C/C=C\[C@@H](O)CCCC(=O)O [LTB4, 5(S), 12(R)-dihydroxy-6, 14-cis-8, 10-trans-eicosatetraenoic acid]	> 1,000 nM	migrated in response to LTB4	migrated in response to LTB4	–	–	–
SCF: stem cell factor, positive control inducing chemotaxis through the c-kit receptor	–	induced robust chemotaxis	induced robust chemotaxis	induced robust chemotaxis	–	–
CCCCC/C=C\C[C@H](O)/C=C/C=C\C/C=C\CCCC(=O)O [12-HETE]	–	–	–	–	weak agonists	–
pertussis toxin	–	–	–	–	–	effect of pretreatment on 12-HHT-induced chemotaxis (BLT2 [1]; pretreatment): completely abolished; effect of pretreatment on 12-HHT-dependent adenylyl cyclase inhibition (BLT2 [3]; CHO-BLT2 cells, pretreatment): completely blocked
CCCCC[C@H](O)/C=C/C=C\C/C=C\C/C=C\CCCC(=O)O [15-HETE]	–	–	–	–	weak agonists	–
CCCCC[C@H](O)/C=C/C=C/C/C=C\CCCC(=O)O [12-HHT, 12(S)-hydroxyheptadeca-5Z, 8E, 10E–trienoic acid]	30 nM	–	migrated in response to 12-HHT	migrated in response to 12-HHT	–	EC50 (BLT2 [4]): 5.4 nM; adenylyl cyclase inhibition (human BLT1 [5]): had no effect; activation of mouse BLT2 by IP accumulation (mouse BLT2): activated mouse BLT2; IC50 (BLT2 [6]): 2.8 nM; chemotaxis (human BLT1 [7]): failed to induce chemotaxis; activation of BLT2 in the cytosensor assay (BLT2 [8]): able to activate BLT2; calcium mobilization (human BLT1 [9]): failed to induce calcium mobilization; IC50 (BLT2 [3]): 1 nM; agonistic activity in platelet aggregation (platelets): did not display agonistic activity
